Source: the RNAGym collection of RNA variant scans (doi:10.1126/science.aae0568)
Fewer inactive variants are shown than the library holds.

B1: tRNA (parent)
chain: GUUCCGUUGGCGUAAUGGUAACGCGUCUCCCUCCUAAGGAGAAGACUGCGGGUUCGAGUCCCGUACGGAACG

Variants of: B1
Assay: yeast fitness relative to wild type (ratio to wild type); higher = fitter; tRNA-Arg(CCU), competitive growth, 37 C, YPD
How it was run: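 For this measurement, the tRNA-Arg(CCU) gene was varied by chemical synthesis at a 3% per-site mutation rate across 69 sites, and each variant was placed at the native genomic locus in Saccharomyces cerevisiae. The pooled strains went through a 24-hour competition in YPD at 37°C in six parallel replicates, with amplicons from start and end populations read by 100-nucleotide paired-end sequencing. Darwinian fitness relative to wild type followed from the change in each genotype's frequency. Genotypes needed ≥ 100 starting reads, and estimates < 0.5 were set to 0.5.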

Going from U16A G17A C66G A70U to U16A G17C A43U A45C C46A, the yeast fitness falls from 0.634 to 0.613.

Compared with U16A G17C A43U A45C C46A C62G, U16A G18C A20G C22U U54G C55A is higher in yeast fitness: at most 0.5 for the first, 0.512 for the second.

Compared with U16A G18C G48C, U16A G23A C33A is lower in yeast fitness: 0.646 for the first, 0.644 for the second.

U16A G23A C33A A65G and U16A G23C C29U C31G cannot be ordered by yeast fitness: at most 0.5 for the first, at most 0.5 for the second.

U16A G23C U26A C29U A42U G48A G67A and U16A G25A C49A cannot be ordered by yeast fitness: at most 0.5 for the first, at most 0.5 for the second.

U16A G25C A40C C49U and U16A G25C G48A U59A cannot be ordered by yeast fitness: at most 0.5 for the first, at most 0.5 for the second.

U16A G38A C62A A69U and U16A G38C C61U U64C cannot be ordered by yeast fitness: at most 0.5 for the first, at most 0.5 for the second.

U16A G39A C46U A57U C66U and U16A G39A C46U A57U G67A cannot be ordered by yeast fitness: at most 0.5 for the first, at most 0.5 for the second.

First: U16A G39A G48A G63A A65C
Second: U16A G39C
The yeast fitness of the first is lower: at most 0.5 for the first, 0.646 for the second.

Compared with U16A G39C U54C C55U, U16A G41A A69C is higher in yeast fitness: at most 0.5 for the first, 0.631 for the second.

Going from U16A G44A to U16A G44C, the yeast fitness falls from 0.999 to 0.751.

Compared with U16A G48A, U16A G48A C62G A69U is lower in yeast fitness: 0.896 for the first, 0.629 for the second.

Compared with U16A G48C, U16A G48C C55G G67C A70U is lower in yeast fitness: 0.967 for the first, 0.604 for the second.

U16A G50C A65G and U16A G50C C55U U59G C66U G67A cannot be ordered by yeast fitness: at most 0.5 for the first, at most 0.5 for the second.

Going from U16A G50C C66G to U16A G51A, the yeast fitness rises from at most 0.5 to 0.752.

First: U16A G52A A57C C66U
Second: U16A G56A
The yeast fitness of the first is lower: at most 0.5 for the first, 0.875 for the second.

U16A G56C A57U C60U and U16A G58A G67U cannot be ordered by yeast fitness: at most 0.5 for the first, at most 0.5 for the second.

Compared with U16A G58C, U16A G67A is lower in yeast fitness: 0.963 for the first, 0.926 for the second.

Going from U16A G67U to U16A U19A, the yeast fitness rises from 0.85 to 0.952.

First: U16A U19A A69C
Second: U16A U19C
The yeast fitness of the first is lower: 0.747 for the first, 1.03 for the second.

First: U16A U19C C61A A65U
Second: U16A U32A A40C C62U
The yeast fitness of the first is higher: 0.6 for the first, at most 0.5 for the second.

Going from U16A U32C A37U C49A C60U G68C to U16A U32C A42U, the yeast fitness rises from at most 0.5 to 0.637.

U16A U32C C34U and U16A U35A A57G C62G cannot be ordered by yeast fitness: at most 0.5 for the first, at most 0.5 for the second.

Going from U16A U54A to U16A U54G, the yeast fitness falls from 0.573 to 0.536.

U16C A20C A36U C61U and U16C A20U C24U C49A cannot be ordered by yeast fitness: at most 0.5 for the first, at most 0.5 for the second.

Compared with U16C A20U C30U G39C A45G A69C, U16C A20U U32C is higher in yeast fitness: 0.592 for the first, 0.615 for the second.

U16C A21C A37G A69G A70G and U16C A21C A37G C55A cannot be ordered by yeast fitness: at most 0.5 for the first, at most 0.5 for the second.

U16C A21C G41C A43C and U16C A21G G63C cannot be ordered by yeast fitness: at most 0.5 for the first, at most 0.5 for the second.

Compared with U16C A21U, U16C A21U A43U C61G is lower in yeast fitness: 0.756 for the first, at most 0.5 for the second.

First: U16C A21U C30U C34G A36C
Second: U16C A21U C31G
The yeast fitness of the first is lower: at most 0.5 for the first, 0.537 for the second.

Going from U16C A36G G68A to U16C A36U A65U, the yeast fitness falls from 0.556 to at most 0.5.

Going from U16C A36U G63A to U16C A37C, the yeast fitness falls from 0.772 to 0.678.

U16C A37C C55G C62U and U16C A37G A42C G67A cannot be ordered by yeast fitness: at most 0.5 for the first, at most 0.5 for the second.

Going from U16C A37U to U16C A40C A57G C61U, the yeast fitness falls from 0.683 to at most 0.5.

Going from U16C A40C A57U to U16C A40G C46A, the yeast fitness rises from 0.575 to 0.712.

Going from U16C A40U A57C A70U to U16C A40U A65U, the yeast fitness rises from 0.585 to 0.588.

First: U16C A40U G52A C55A G56C
Second: U16C A42C A65U
The yeast fitness of the first is lower: at most 0.5 for the first, 0.585 for the second.

Going from U16C A42C U53A to U16C A42G, the yeast fitness rises from at most 0.5 to 0.904.

Compared with U16C A43C A45U C49G, U16C A43G is higher in yeast fitness: 0.722 for the first, 1.13 for the second.

Compared with U16C A43G U59C, U16C A45G is higher in yeast fitness: 0.609 for the first, 0.919 for the second.

Going from U16C A57U to U16C A65G A70C, the yeast fitness rises from 0.686 to 0.786.

Compared with U16C A70U, U16C C22A A40G C60A is lower in yeast fitness: 0.902 for the first, at most 0.5 for the second.

Going from U16C C22G C27G U53C C61A G68A to U16C C22G C66U, the yeast fitness rises from at most 0.5 to 0.721.

Going from U16C C22G U64C to U16C C22U A37U C49A C62U, the yeast fitness falls from 0.625 to 0.6.

Going from U16C C22U A40G A43U C46G C49G C62U to U16C C22U A65U, the yeast fitness falls from 0.55 to at most 0.5.

Compared with U16C C22U A70U, U16C C22U C24U C29U C49U C60U is lower in yeast fitness: 0.572 for the first, at most 0.5 for the second.

First: U16C C22U C33G C55G
Second: U16C C24A
The yeast fitness of the first is lower: 0.53 for the first, 0.668 for the second.

Compared with U16C C24G G44A C60U G67C, U16C C24G U32A G56A is higher in yeast fitness: at most 0.5 for the first, 0.544 for the second.

Compared with U16C C24U, U16C C24U C29A C31G C34G is lower in yeast fitness: 0.882 for the first, at most 0.5 for the second.

First: U16C C24U C29A U32A C46G A57C
Second: U16C C24U C30U
The yeast fitness of the first is higher: 0.522 for the first, at most 0.5 for the second.

First: U16C C24U C30U C62A
Second: U16C C24U U53C C60G
The yeast fitness of the first is lower: at most 0.5 for the first, 0.559 for the second.

First: U16C C27A A45U C60G A65U
Second: U16C C27G C29U U54C
The yeast fitness of the first is lower: 0.542 for the first, 0.568 for the second.

U16C C27U C29A A40G A43C G50U and U16C C29A C55G A70U cannot be ordered by yeast fitness: at most 0.5 for the first, at most 0.5 for the second.

Going from U16C C29G to U16C C29G C60U, the yeast fitness rises from 0.619 to 0.638.

Going from U16C C29G U53A to U16C C29U C62U, the yeast fitness rises from at most 0.5 to 0.508.

Compared with U16C C29U G63A, U16C C30A is higher in yeast fitness: 0.527 for the first, 0.834 for the second.

Compared with U16C C30G, U16C C30U C34G is lower in yeast fitness: 0.708 for the first, 0.579 for the second.

Compared with U16C C30U C34G C49A A70U, U16C C30U C46A is higher in yeast fitness: at most 0.5 for the first, 0.768 for the second.

Going from U16C C30U G41C to U16C C31G, the yeast fitness rises from at most 0.5 to 0.838.

First: U16C C31G G39A A57U
Second: U16C C31U C33A C34G U35A G52A G67A
The yeast fitness of the first is higher: 0.692 for the first, at most 0.5 for the second.

First: U16C C31U C33U G63C
Second: U16C C31U C55U
The yeast fitness of the first is lower: at most 0.5 for the first, 0.659 for the second.

U16C C33G G39C A69C and U16C C33U A36C A45C U64G cannot be ordered by yeast fitness: at most 0.5 for the first, at most 0.5 for the second.

U16C C33U A36C G56C and U16C C33U A57G G63C cannot be ordered by yeast fitness: at most 0.5 for the first, at most 0.5 for the second.

Going from U16C C34G to U16C C34G G44A A65U, the yeast fitness falls from 0.609 to at most 0.5.

Compared with U16C C34U, U16C C46G C49U is lower in yeast fitness: 0.759 for the first, 0.731 for the second.

Going from U16C C46G C55G C60G to U16C C46G G56A, the yeast fitness rises from 0.615 to 0.748.

Going from U16C C46U to U16C C46U A69C, the yeast fitness falls from 1.05 to 0.783.

First: U16C C55A
Second: U16C C55A A57C
The yeast fitness of the first is higher: 0.664 for the first, at most 0.5 for the second.

Compared with U16C C55A A57U, U16C C55G is higher in yeast fitness: at most 0.5 for the first, 0.669 for the second.

Going from U16C C55U A69U to U16C C60A C62U, the yeast fitness falls from 0.629 to 0.55.

Going from U16C C60G to U16C C60G A65G, the yeast fitness falls from 0.658 to at most 0.5.

Compared with U16C C61U, U16C C66U is lower in yeast fitness: 0.93 for the first, 0.891 for the second.

U16C G17A C34U A42U U64A G68U and U16C G17C A21C C66U G68A cannot be ordered by yeast fitness: at most 0.5 for the first, at most 0.5 for the second.

U16C G18A C24G A45U and U16C G18A C24G A45U C62A cannot be ordered by yeast fitness: at most 0.5 for the first, at most 0.5 for the second.

Going from U16C G18A C24G A45U U59G G68C to U16C G18C A42G, the yeast fitness falls from 0.537 to at most 0.5.

U16C G18C C24U A40U C55U U59A and U16C G25A C27A C29U G44A C55A cannot be ordered by yeast fitness: at most 0.5 for the first, at most 0.5 for the second.

First: U16C G25A U28C G52C
Second: U16C G25C C34U
The yeast fitness of the first is lower: at most 0.5 for the first, 0.544 for the second.

Compared with U16C G25C C34U U64G, U16C G25C U53A is lower in yeast fitness: 0.585 for the first, at most 0.5 for the second.

First: U16C G25U U32C A69C
Second: U16C G41A C49U
The yeast fitness of the first is lower: at most 0.5 for the first, 0.605 for the second.

Compared with U16C G44A, U16C G44A C49U U54C G56C is lower in yeast fitness: 1.06 for the first, at most 0.5 for the second.

First: U16C G44C C66U
Second: U16C G48C
The yeast fitness of the first is lower: at most 0.5 for the first, 0.894 for the second.

Compared with U16C G48C A57C, U16C G50A is higher in yeast fitness: at most 0.5 for the first, 0.799 for the second.

First: U16C G51A A65U
Second: U16C G51A A65U A70G
The yeast fitness of the first is higher: 0.572 for the first, at most 0.5 for the second.

With U16C G52A G56C the yeast fitness was at most 0.5.
